The values below come from ChEMBL document CHEMBL1212790, “Triclosan resistance of Pseudomonas aeruginosa PAO1 is due to FabV, a triclosan-resistant enoyl-acyl carrier protein reductase” (2010).

≈ marks a conversion by molar mass, not a printed value. Calls of active or inactive are those of the source. No cut-off for these calls is given here.

Data set [1] has as its system Pseudomonas aeruginosa. The data set can be described thus: Activity of Pseudomonas aeruginosa PA0170 fabV in presence of 100 uM NADH. The method in brief:
(§1)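 Cell extracts (2 μg) of the P. aeruginosa deletion strains (PAO170 ΔfabV, PAO272 ΔfabI) were assayed for NADH-dependent enoyl-ACP reductase activity in 70 μl of 0.1 M sodium phosphate pH 7.5 with 0.1 mM NADH. Reactions were started with 100 μM trans-2-decenoyl-ACP and run with or without 15 μg/ml triclosan. Values are means plus standard deviations of three experiments.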

Data set [2] deals with Pseudomonas aeruginosa. The data set can be described thus: Inhibition of wild type Pseudomonas aeruginosa ENR assessed as reduction of [1-14C]acetate incorporation into phospholipids.
Data set [3] concerns Pseudomonas aeruginosa. Description: Inhibition of Pseudomonas aeruginosa PA0170 fabV assessed as reduction of [1-14C]acetate incorporation into phospholipids.
The test system of data set [4] is Escherichia coli. Description: Antibacterial activity against Escherichia coli W3110 containing empty vector pBluescript at 37 deg C. Type of data set: functional. The method in brief:
(§2)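 Triclosan MIC on LB agar plates carrying serial dilutions of triclosan; cells plated and plates incubated at 37°C. MIC taken as the triclosan concentration of the first plate without growth. E. coli hosts (W3110, MG1655) carried pBluescript SK(+)-derived plasmids encoding fabV or fabI, or the empty vector.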

Data set [5] addresses T1, Enoyl-[acyl-carrier-protein] reductase [NADH] FabI (Pseudomonas aeruginosa) (UniProt Q9ZFE4).
T1 sequence (whole entry): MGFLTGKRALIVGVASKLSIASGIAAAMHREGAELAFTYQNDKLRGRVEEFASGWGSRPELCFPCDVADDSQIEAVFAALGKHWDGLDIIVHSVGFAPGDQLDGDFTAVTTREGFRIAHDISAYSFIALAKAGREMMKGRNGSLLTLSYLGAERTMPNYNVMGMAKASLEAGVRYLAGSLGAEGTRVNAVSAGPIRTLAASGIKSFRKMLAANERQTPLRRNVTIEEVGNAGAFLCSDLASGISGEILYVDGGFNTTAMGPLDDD
Description: Inhibition of Pseudomonas aeruginosa fabI activity assessed as conversion of 3-hydroxydecanoyl-ACP to trans-2-decenoyl-ACP at 10 ug/ml in presence of 2.5 M urea. The method in brief: (§3)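 3-Hydroxydecanoyl-ACP dehydrated to trans-2-decenoyl-ACP with E. coli FabZ, then split into tubes holding dried triclosan (added from an ethanol stock and dried down). Purified His-tagged PaFabV or PaFabI added; reduction in 0.1 M sodium phosphate pH 7.0 with NADH, 1 h. Products resolved by conformationally sensitive PAGE with 2.5 M urea and Coomassie staining.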

Data set [6] relates to Pseudomonas aeruginosa. The data set can be described thus: Antibacterial activity against Pseudomonas aeruginosa PA0272 lacking fabI assessed as microbial growth inhibition.
For data set [7], the target named is T1, Enoyl-[acyl-carrier-protein] reductase [NADH] FabI (Pseudomonas aeruginosa). The data set can be described thus: Inhibition of Pseudomonas aeruginosa PAO272 fabI assessed as reduction of Enoyl-[acyl-carrier-protein] reductase activity at 15 ug/ml. The method in brief: (§4)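 Cell-extract ENR assay (70 μl) in 0.1 M sodium phosphate pH 7.5 with 0.1 mM NADH and 2 μg of cell extract. Started with 100 μM trans-2-decenoyl-ACP, with or without 15 μg/ml triclosan. NADH-dependent activity followed as the drop in A340. Means plus standard deviations of three experiments.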

In data set [8] the test system is Pseudomonas aeruginosa. Description: Antibacterial activity against Pseudomonas aeruginosa PA01 assessed as microbial growth inhibition. The class given is functional.
The target of data set [9] is T1, Enoyl-[acyl-carrier-protein] reductase [NADH] FabI (Pseudomonas aeruginosa). The data set can be described thus: Inhibition of Pseudomonas aeruginosa PAO272 fabI assessed as reduction of [1-14C]acetate incorporation into phospholipids.
Data set [10] concerns Pseudomonas aeruginosa. The data set can be described thus: Antibacterial activity against Pseudomonas aeruginosa PA0170 lacking fabV gene assessed as microbial growth inhibition.
For data set [11], the system named is Escherichia coli. Description: Antibacterial activity against Escherichia coli MG1655 containing pZL19 expressing Escherichia coli fabI gene assessed as microbial growth inhibition. The class given is functional. A digest of the protocol: as §2
Data set [12] relates to Escherichia coli. Description: Antibacterial activity against Escherichia coli W3110 containing pZL16 expressing sPseudomonas aeruginosa fabV gene assessed as microbial growth inhibition. Type of data set: functional. The method in brief:
as §2

The test system of data set [13] is Escherichia coli. Description: Antibacterial activity against Escherichia coli W3110 containing pZL19 expressing sEscherichia coli fabI gene assessed as microbial growth inhibition. Type of data set: functional. The method in brief:
as §2

In data set [14] the test system is Escherichia coli. Description: Antibacterial activity against Escherichia coli MG1655 pZL17 expressing Pseudomonas aeruginosa fabI gene assessed as microbial growth inhibition. Type of data set: functional. The method in brief:
as §2

The subject of data set [15] is Escherichia coli. The data set can be described thus: Antibacterial activity against Escherichia coli W3110 containing pZL17 expressing Pseudomonas aeruginosa fabI gene assessed as microbial growth inhibition. Type of data set: functional. The method in brief: as §2
Data set [16] relates to Pseudomonas aeruginosa. The data set can be described thus: Inhibition of Pseudomonas aeruginosa fabV activity assessed as conversion of […] at 1000 ug/ml in presence of 2.5 M urea. The method in brief: as §3
The subject of data set [17] is Escherichia coli. Description: Antibacterial activity against Escherichia coli MG1655 pZL16 expressing Pseudomonas aeruginosa fabV gene assessed as microbial growth inhibition. The class given is functional. The method in brief:
as §2

The test system of data set [18] is Pseudomonas aeruginosa. Description: Inhibition of Pseudomonas aeruginosa PA0170 fabV assessed as reduction of Enoyl-[acyl-carrier-protein] reductase activity at 15 ug/ml. A digest of the protocol:
as §4

The subject of data set [19] is Escherichia coli. Description: Antibacterial activity against Escherichia coli MG1655 containing empty vector pBluescript assessed as microbial growth inhibition. Type of data set: functional. A digest of the protocol:
as §2

Data set [20] concerns Pseudomonas aeruginosa. The data set can be described thus: Inhibition of wild type Pseudomonas aeruginosa ENR at 15 ug/ml. A digest of the protocol:
as §4

Compound in data set [21]: C/C=C/C(=O)SCCNC(=O)CCNC(=O)[C@@H](O)C(C)(C)COP(=O)(O)OP(=O)(O)OC[C@H]1O[C@@H](n2cnc3c(N)ncnc32)[C@H](O)[C@@H]1OP(=O)(O)O
The data set can be described thus: Inhibition of Pseudomonas aeruginosa PAO272 fabI in presence of 100 uM NADH. The method in brief:
as §1

For orientation: Km means the substrate concentration at which the rate is half of its maximum. For orientation: Vmax means the rate approached at saturating substrate. As for `C/C=C/C(=O)SCCNC(=O)CCNC(=O)[C@@H](O)C(C)(C)COP(=O)(O)OP(=O)(O)OC[C@H]1O[C@@H](n2cnc3c(N)ncnc32)[C@H](O)[C@@H]1OP(=O)(O)O`, in the data set on Pseudomonas aeruginosa [1], the Km is 704 µM and the Vmax worked out at 7.9 nmol/min/mg.

By inhibition is commonly meant the change of the read-out against control, counted positive when it falls. Usually MIC stands for the lowest concentration found to suppress growth. For `Oc1cc(Cl)ccc1Oc1ccc(Cl)cc1Cl` [TRICLOSAN], the inhibition result (with Pseudomonas aeruginosa [2]; in [7]; in [9]; in the data set on Pseudomonas aeruginosa [16]) was “inactive” throughout. Moreover, the inhibition entry (in the data set on Pseudomonas aeruginosa [3]; in data set [5]) was “Active” each time. Besides, the MIC was 0.2 µg/mL (≈ 0.691 µM) with Escherichia coli [4]; greater than 2000 µg/mL in the data set with Pseudomonas aeruginosa [6]; greater than 2000 µg/mL with Pseudomonas aeruginosa [8]; 1 µg/mL (≈ 3.45 µM) in the data set on Pseudomonas aeruginosa [10]; 3 µg/mL (≈ 10.4 µM) in the data set with Escherichia coli [11]; greater than 2000 µg/mL in the data set with Escherichia coli [12]. The MIC in the data set on Escherichia coli [13] was 3 µg/mL (≈ 10.4 µM); with Escherichia coli [14], 4 µg/mL (≈ 13.8 µM); in the data set on Escherichia coli [15], 4 µg/mL (≈ 13.8 µM); with Escherichia coli [17] it was greater than 2000 µg/mL; in the data set with Escherichia coli [19] it was 0.2 µg/mL (≈ 0.691 µM). In addition, the figures for the inhibition in the data set on Pseudomonas aeruginosa [18] and in the data set on Pseudomonas aeruginosa [20] were 15% and 29%, respectively.

B1: Enoyl-[acyl-carrier-protein] reductase [NADH] FabI (Pseudomonas aeruginosa), Q9ZFE4 (protein)
chain: MGFLTGKRALIVGVASKLSIASGIAAAMHREGAELAFTYQNDKLRGRVEEFASGWGSRPELCFPCDVADDSQIEAVFAALGKHWDGLDIIVHSVGFAPGDQLDGDFTAVTTREGFRIAHDISAYSFIALAKAGREMMKGRNGSLLTLSYLGAERTMPNYNVMGMAKASLEAGVRYLAGSLGAEGTRVNAVSAGPIRTLAASGIKSFRKMLAANERQTPLRRNVTIEEVGNAGAFLCSDLASGISGEILYVDGGFNTTAMGPLDDD
In the case of B1, in data set [21], the Km worked out at 4.7 µM and the Vmax stood at 1.5 nmol/min/mg.
